Data: ChEMBL document CHEMBL3232989, “First identification of boronic species as novel potential inhibitors of the Staphylococcus aureus NorA efflux pump” (J Med Chem, 2014)

Tests used:
Staphylococcus aureus [1] = test: Toxicity in fluoroquinolone-resistant Staphylococcus aureus 1199B expressing NorA at 100 ug/ml after 24 hrs by microdilution method; format: organism-based
Summary of the method: (§1)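 Single-point screen at 100 μg/mL of compound alone in MH broth microdilution, 10^6 CFU/mL, 24 h at 37 °C. Growth is read at 620 nm and visually, giving percent growth inhibition. Compounds inhibiting more than 90% then go to MIC determination. Duplicates.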

Staphylococcus aureus [2] = test: Toxicity in Staphylococcus aureus ATCC 25923 after 24 hrs by microdilution method; format: organism-based
Summary of the method: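 Mueller–Hinton broth microdilution; inoculum from frozen culture grown 18 h at 37 °C, 10^6 CFU/mL per well. Compounds (10 mg/mL DMSO stock) in 2-fold serial dilutions, highest 128 mg/L, first screened at 100 μg/mL. MIC = complete growth inhibition after 24 h at 37 °C, read at 620 nm and visually; duplicate; ampicillin control.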

[3] = target: T1, Quinolone resistance protein NorA (Staphylococcus aureus) (UniProt P0A0J7); test: Inhibition of NorA in fluoroquinolone-resistant Staphylococcus aureus 1199B assessed as potentiation of 4 ug/ml of ciprofloxacin MIC at 100 ug/ml after 24 hrs by microdilution method
T1 sequence (whole entry): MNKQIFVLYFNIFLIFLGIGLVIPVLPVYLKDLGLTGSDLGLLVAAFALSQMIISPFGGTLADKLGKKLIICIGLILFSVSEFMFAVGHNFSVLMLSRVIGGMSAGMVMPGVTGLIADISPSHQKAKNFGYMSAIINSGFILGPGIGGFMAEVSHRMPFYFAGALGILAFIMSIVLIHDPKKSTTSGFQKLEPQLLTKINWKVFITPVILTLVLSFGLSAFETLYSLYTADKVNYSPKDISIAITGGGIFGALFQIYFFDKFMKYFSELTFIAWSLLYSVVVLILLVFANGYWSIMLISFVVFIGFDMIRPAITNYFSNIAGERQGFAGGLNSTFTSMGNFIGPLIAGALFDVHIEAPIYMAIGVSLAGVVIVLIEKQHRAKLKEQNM
Summary of the method: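 Combination with ciprofloxacin 4 μg/mL (MIC/4) against SA-1199B in MH broth microdilution, 10^6 CFU/mL, 24 h at 37 °C, read at 620 nm and visually. Compounds are first screened at 100 μg/mL; actives are 2-fold serially diluted. MMC4 is the lowest inhibitor concentration giving antibacterial activity with subinhibitory ciprofloxacin. Duplicates.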

Staphylococcus aureus [4] = test: Toxicity in Staphylococcus aureus ATCC 25923 at 100 ug/ml after 24 hrs by microdilution method; format: organism-based; summary of the method: as §1

SMILES | growth inhibition (GI) (Staphylococcus aureus [1]) [%] | MIC (Staphylococcus aureus [2]) | Activity [3] [µg/mL] | growth inhibition (GI) (Staphylococcus aureus [4]) [%]
CC(C)(O)C(C)(C)OB(OC(C)(C)C(C)(C)O)c1ccncc1Cl | < 90 | >= 64 ug ml-1 | > 128 | < 90
OB(O)c1ccnc(Cl)c1 | < 90 | >= 64 ug ml-1 | > 128 | < 90
COc1ncccc1B(OC(C)(C)C(C)(C)O)OC(C)(C)C(C)(C)O | < 90 | >= 64 ug ml-1 | > 128 | < 90
N#Cc1cnccc1B(O)O | < 90 | >= 64 ug ml-1 | > 128 | < 90
OB(O)c1ccnc(F)c1 | < 90 | >= 64 ug ml-1 | > 128 | < 90
CC(C)(C)OC(=O)n1cccc1B(O)O | < 90 | >= 64 ug ml-1 | > 128 | < 90
COc1nccc(B(OC(C)(C)C(C)(C)O)OC(C)(C)C(C)(C)O)c1Cl | < 90 | >= 64 ug ml-1 | 32 | < 90
OB(O)c1cccnc1Cl | < 90 | >= 64 ug ml-1 | > 128 | < 90
CC1(C)OB(c2cncs2)OC1(C)C | < 90 | >= 64 ug ml-1 | > 128 | < 90
CC(C)(O)C(C)(C)OB(OC(C)(C)C(C)(C)O)c1ccc(NCc2ccccc2)nc1 | < 90 | >= 64 ug ml-1 | 128 | < 90
CSc1ncccc1B(OC(C)(C)C(C)(C)O)OC(C)(C)C(C)(C)O | < 90 | >= 64 ug ml-1 | > 128 | < 90
CC(C)Nc1ccc(B(O)O)cc1 | < 90 | >= 64 ug ml-1 | 64 | < 90
CCOc1ncccc1B(O)O | < 90 | >= 64 ug ml-1 | > 128 | < 90
Cc1cc(B(OC(C)(C)C(C)(C)O)OC(C)(C)C(C)(C)O)cnc1N1CCOCC1 | < 90 | >= 64 ug ml-1 | 32 | < 90
OB(O)c1cccnc1 | < 90 | >= 64 ug ml-1 | 32 | < 90
CC(C)(O)C(C)(C)OB(OC(C)(C)C(C)(C)O)c1cc(Cl)ncc1Cl | < 90 | >= 64 ug ml-1 | 32 | < 90
CC(C)(O)C(C)(C)OB(OC(C)(C)C(C)(C)O)c1cccnc1F | < 90 | >= 64 ug ml-1 | > 128 | < 90
COC(=O)[C@H]1[C@H]2C[C@@H]3c4[nH]c5cc(OC)ccc5c4CCN3C[C@H]2C[C@@H](OC(=O)c2cc(OC)c(OC)c(OC)c2)[C@@H]1OC [RESERPINE] | – | >= 64 ug ml-1 | 4 | –

SMILES | growth inhibition (GI) (Staphylococcus aureus [1]) [%] | MIC (Staphylococcus aureus [2]) | Activity [3] [µg/mL] | growth inhibition (GI) (Staphylococcus aureus [4]) [%]
OB(O)c1ccnc(F)c1Cl | < 90 | >= 64 ug ml-1 | 16 | < 90
OB(O)c1ccc(F)nc1 | < 90 | >= 64 ug ml-1 | 32 | < 90
CC(C)(C)OC(=O)Nc1ncc(B2OC(C)(C)C(C)(C)O2)s1 | < 90 | >= 64 ug ml-1 | > 128 | < 90
CC1(C)OB(c2cnc(-c3ccccc3)n2C(=O)c2ccccc2)OC1(C)C | < 90 | >= 64 ug ml-1 | 32 | < 90
N#Cc1ncccc1B(O)O | < 90 | >= 64 ug ml-1 | > 128 | < 90
OB(O)c1cccnc1OCc1ccccc1 | < 90 | >= 64 ug ml-1 | 32 | < 90
CC1(C)OB(c2ccc3c(cnn3COCC[Si](C)(C)C)c2)OC1(C)C | < 90 | >= 64 ug ml-1 | 16 | < 90
CC(C)(O)C(C)(C)OB(OC(C)(C)C(C)(C)O)c1ccncc1F | < 90 | >= 64 ug ml-1 | > 128 | < 90
OB(O)c1ccc(Oc2cccnc2)nc1 | < 90 | >= 64 ug ml-1 | > 128 | < 90
COc1cccc(B(O)O)c1OC | < 90 | >= 64 ug ml-1 | > 128 | < 90
CSc1ccc(B(OC(C)(C)C(C)(C)O)OC(C)(C)C(C)(C)O)cn1 | < 90 | >= 64 ug ml-1 | > 128 | < 90
CC(C)(O)C(C)(C)OB(OC(C)(C)C(C)(C)O)c1ccc(OCc2ccccc2)nc1 | < 90 | >= 64 ug ml-1 | 64 | < 90
CC(C)(O)C(C)(C)OB(OC(C)(C)C(C)(C)O)c1cncc(Br)c1 | < 90 | >= 64 ug ml-1 | > 128 | < 90
CC(C)(O)C(C)(C)OB(OC(C)(C)C(C)(C)O)c1ccnc(Cl)c1C#N | < 90 | >= 64 ug ml-1 | > 128 | < 90
CC(C)(O)C(C)(C)OB(OC(C)(C)C(C)(C)O)c1ccnc(Cl)c1 | < 90 | >= 64 ug ml-1 | 128 | < 90
OB(O)c1cncc(Oc2cncc(Cl)c2)c1 | < 90 | >= 64 ug ml-1 | 16 | < 90
CC(=O)n1nc(C)c2cc(B3OC(C)(C)C(C)(C)O3)ccc21 | < 90 | >= 64 ug ml-1 | 128 | < 90
OB(O)c1ccc2[nH]ncc2c1 | < 90 | >= 64 ug ml-1 | 32 | < 90
